Source: ChEMBL document CHEMBL1132554, “Inhibition of Trypanosoma cruzi trypanothione reductase by acridines: kinetic studies and structure-activity relationships” (J Med Chem, 1999)

The compounds below were run against T1, Trypanothione reductase (Trypanosoma cruzi, UniProt P28593) (assay: The mixed type inhibitory activity against trypanothione reductase was evaluated from Lineweaver Burk plots and Cornish-Bowdwn plots.). Conditions: not given.
T1 sequence (P28593 whole entry): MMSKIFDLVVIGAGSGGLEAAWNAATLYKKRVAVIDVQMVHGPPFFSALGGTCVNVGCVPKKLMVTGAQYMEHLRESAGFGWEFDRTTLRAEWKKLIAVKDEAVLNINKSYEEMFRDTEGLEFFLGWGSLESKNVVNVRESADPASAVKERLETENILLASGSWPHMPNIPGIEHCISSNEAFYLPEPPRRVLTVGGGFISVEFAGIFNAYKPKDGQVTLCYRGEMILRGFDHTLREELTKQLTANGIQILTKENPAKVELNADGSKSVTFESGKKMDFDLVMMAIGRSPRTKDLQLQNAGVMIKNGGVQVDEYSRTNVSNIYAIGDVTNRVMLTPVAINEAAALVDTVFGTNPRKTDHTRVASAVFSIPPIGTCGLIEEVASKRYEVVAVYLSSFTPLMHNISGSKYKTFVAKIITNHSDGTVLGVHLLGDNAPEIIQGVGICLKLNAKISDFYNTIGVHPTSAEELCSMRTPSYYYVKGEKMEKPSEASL

| Ki [µM] | SMILES |
| --- | --- |
| 21 | CCN(CC)CCCCSc1c2ccc(Cl)cc2nc2ccc(OC)cc12 |
| 83 | CCN(CC)CCSc1c2ccc(Cl)cc2nc2ccc(OC)cc12 |

Each compound was assayed against T1, Trypanothione reductase (assay: The competitive inhibitory activity against trypanothione reductase was evaluated from Lineweaver Burk plots). Conditions: read-out: Ki app.
Summary of the method: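 Recombinant T. cruzi TR purified from E. coli SG5, 7–10 mU per assay, at 25 °C in 40 mM Hepes, 1 mM EDTA, pH 7.5 with 100 µM NADPH. TS2 varied without inhibitor and at two inhibitor levels. Each point was measured at least twice. Apparent Ki is the mean of Ki,slope values from Lineweaver–Burk plots at each [I].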

| SMILES | Ki [µM] |
| --- | --- |
| Nc1c2c(nc3ccccc13)CCCC2 [TACRINE] | 140 |
| Nc1c2c(nc3cc(Cl)ccc13)CCCC2 | 80 |
| COc1ccc2nc3cc(Cl)ccc3c(N)c2c1 | 7 |
| CCN(CC)CCCC(C)Nc1c2ccccc2nc2cc(Cl)ccc12 (centres undefined) | 10 |
| CCN(CC)CCCCC(C)Nc1c2ccc(Cl)cc2nc2ccc(OC)cc12 (centres undefined) | 5.5 |
| Nc1c2ccccc2nc2ccccc12 [AMINACRINE] | 38 |

Next, values leading:

| Ki [µM] | SMILES |
| --- | --- |
| 43 | Nc1c2ccccc2nc2cc(Cl)ccc12 |
| 11 | CCN(CC)CCCCC(C)Nc1c2ccccc2nc2cc(Cl)ccc12 (centres undefined) |
| 19 | CCN(CC)CCCC(C)Nc1c2ccc(Cl)cc2nc2ccc(OC)cc12 (centres undefined) [QUINACRINE] |
| 27 | CCN(CC)CCCC(C)Nc1c2ccccc2nc2ccc(OC)cc12 (centres undefined) |

Each compound was assayed against T1, Trypanothione reductase (assay: The mixed type inhibitory activity against trypanothione reductase was evaluated from Lineweaver Burk plots). Conditions: not given.

| Ki [µM] | SMILES |
| --- | --- |
| 67 | CCN(CC)CCCCSc1c2ccc(Cl)cc2nc2ccc(OC)cc12 |
| 37 | CCN(CC)CCSc1c2ccc(Cl)cc2nc2ccc(OC)cc12 |
